pKi: −log10 of the molar value.
Columns and labels:
[1] = biological target: GABA-A receptor; alpha-1/beta-3/gamma-2 (Homo sapiens) (UniProt P14867+P18507+P28472); test: Percent change in electrophysiological response in Xenopus oocytes expressing Alpha1-beta3-gamma2 GABA-A receptor; format: functional, cell-based; details: Oocyte
Procedure, shortened: (§1)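 Two-electrode voltage clamp on Xenopus oocytes injected with human GABA-A subunit cDNAs, 24-72 h expression, perfused with modified Barth's medium at pH 7.5, clamped between -40 and -70 mV. The GABA EC20 was titrated against a 3 mM GABA maximum. […] Result is % change of control current, mean ± SE of ≥4 oocytes.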

[2] = biological target: T1, GABA-A receptor; alpha-1/beta-3/gamma-2 (Homo sapiens, UniProt P14867+P18507+P28472); test: Binding affinity towards human alpha-1-beta-3-gamma-2 GABA-A receptor using [3H]Ro-151788 expressed in L(tk-) cells; format: cell-based
T1 sequence (P14867 whole entry): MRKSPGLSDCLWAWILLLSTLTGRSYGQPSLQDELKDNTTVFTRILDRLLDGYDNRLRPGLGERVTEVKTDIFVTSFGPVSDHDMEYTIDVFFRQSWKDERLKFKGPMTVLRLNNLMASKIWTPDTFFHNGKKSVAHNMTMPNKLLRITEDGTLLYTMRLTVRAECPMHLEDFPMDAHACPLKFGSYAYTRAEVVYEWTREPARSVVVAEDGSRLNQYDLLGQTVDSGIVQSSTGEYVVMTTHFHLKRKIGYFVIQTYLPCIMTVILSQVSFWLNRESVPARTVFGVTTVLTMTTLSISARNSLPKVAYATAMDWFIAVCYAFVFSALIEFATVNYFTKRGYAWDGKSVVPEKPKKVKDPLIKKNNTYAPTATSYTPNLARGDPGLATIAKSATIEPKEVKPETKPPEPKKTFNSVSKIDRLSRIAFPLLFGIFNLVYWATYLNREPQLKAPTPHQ
T1 sequence (P18507 whole entry): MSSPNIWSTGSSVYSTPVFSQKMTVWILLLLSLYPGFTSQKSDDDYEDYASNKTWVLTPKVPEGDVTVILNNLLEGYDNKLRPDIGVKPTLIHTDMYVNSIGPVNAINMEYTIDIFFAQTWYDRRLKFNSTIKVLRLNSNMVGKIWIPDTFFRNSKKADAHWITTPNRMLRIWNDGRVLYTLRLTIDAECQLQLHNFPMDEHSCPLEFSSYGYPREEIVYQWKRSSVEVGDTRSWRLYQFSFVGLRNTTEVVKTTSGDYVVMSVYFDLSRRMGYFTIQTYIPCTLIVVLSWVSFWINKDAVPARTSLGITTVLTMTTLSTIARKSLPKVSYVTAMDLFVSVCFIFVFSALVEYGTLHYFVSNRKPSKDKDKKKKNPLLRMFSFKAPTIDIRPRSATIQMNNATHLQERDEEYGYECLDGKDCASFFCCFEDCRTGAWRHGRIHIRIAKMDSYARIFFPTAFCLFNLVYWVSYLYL
T1 sequence (P28472 whole entry): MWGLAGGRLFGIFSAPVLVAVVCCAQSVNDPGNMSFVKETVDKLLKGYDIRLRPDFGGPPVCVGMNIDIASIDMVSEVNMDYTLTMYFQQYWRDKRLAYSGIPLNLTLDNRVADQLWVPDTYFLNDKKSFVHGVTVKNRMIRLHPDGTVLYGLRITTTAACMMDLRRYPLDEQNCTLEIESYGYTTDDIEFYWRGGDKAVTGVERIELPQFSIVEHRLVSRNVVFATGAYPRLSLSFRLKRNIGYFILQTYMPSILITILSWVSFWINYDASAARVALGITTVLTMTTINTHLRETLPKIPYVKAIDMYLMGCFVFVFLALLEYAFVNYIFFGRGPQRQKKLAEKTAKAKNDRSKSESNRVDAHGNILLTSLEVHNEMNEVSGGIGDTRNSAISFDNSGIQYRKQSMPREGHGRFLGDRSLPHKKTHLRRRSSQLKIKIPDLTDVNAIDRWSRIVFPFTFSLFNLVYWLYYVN

[3] = biological target: T2, GABA-A receptor; alpha-3/beta-3/gamma-2 (Homo sapiens, UniProt P18507+P28472+P34903); test: Binding affinity towards human gamma-aminobutyric-acid A receptor alpha-3-beta-3-gamma-2 using [3H]Ro-151788 expressed in L(tk-) cells; format: cell-based
T2 sequence (P18507 whole entry): T1 sequence (P18507 whole entry)
T2 sequence (P28472 whole entry): T1 sequence (P28472 whole entry)
T2 sequence (P34903 whole entry): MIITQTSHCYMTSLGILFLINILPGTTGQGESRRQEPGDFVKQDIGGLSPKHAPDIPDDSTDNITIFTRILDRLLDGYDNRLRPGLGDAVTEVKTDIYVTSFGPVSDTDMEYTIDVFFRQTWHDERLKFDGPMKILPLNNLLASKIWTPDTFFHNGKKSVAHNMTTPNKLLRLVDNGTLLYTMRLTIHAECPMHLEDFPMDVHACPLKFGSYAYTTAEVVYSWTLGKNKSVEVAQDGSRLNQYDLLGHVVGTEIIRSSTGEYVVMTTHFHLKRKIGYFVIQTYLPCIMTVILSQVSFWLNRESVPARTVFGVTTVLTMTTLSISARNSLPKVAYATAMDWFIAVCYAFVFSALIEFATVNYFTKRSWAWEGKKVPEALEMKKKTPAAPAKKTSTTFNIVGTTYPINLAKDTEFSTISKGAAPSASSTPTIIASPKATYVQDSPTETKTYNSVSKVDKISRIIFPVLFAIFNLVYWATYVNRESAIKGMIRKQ

[4] = biological target: GABA-A receptor; alpha-5/beta-3/gamma-2 (Homo sapiens) (UniProt P18507+P28472+P31644); test: Percent change in electrophysiological response in Xenopus oocytes expressing Alpha-5-beta-3-gamma-2 GABA-A receptor; format: functional, cell-based; details: Oocyte; procedure, shortened: as §1
[5] = biological target: T3, GABA-A receptor; alpha-2/beta-3/gamma-2 (Homo sapiens, UniProt P18507+P28472+P47869); test: Binding affinity towards human gamma-aminobutyric-acid A receptor alpha-2-beta-3-gamma-2 using [3H]Ro-151788 expressed in L(tk-) cells; format: cell-based
T3 sequence (P18507 whole entry): T1 sequence (P18507 whole entry)
T3 sequence (P28472 whole entry): T1 sequence (P28472 whole entry)
T3 sequence (P47869 whole entry): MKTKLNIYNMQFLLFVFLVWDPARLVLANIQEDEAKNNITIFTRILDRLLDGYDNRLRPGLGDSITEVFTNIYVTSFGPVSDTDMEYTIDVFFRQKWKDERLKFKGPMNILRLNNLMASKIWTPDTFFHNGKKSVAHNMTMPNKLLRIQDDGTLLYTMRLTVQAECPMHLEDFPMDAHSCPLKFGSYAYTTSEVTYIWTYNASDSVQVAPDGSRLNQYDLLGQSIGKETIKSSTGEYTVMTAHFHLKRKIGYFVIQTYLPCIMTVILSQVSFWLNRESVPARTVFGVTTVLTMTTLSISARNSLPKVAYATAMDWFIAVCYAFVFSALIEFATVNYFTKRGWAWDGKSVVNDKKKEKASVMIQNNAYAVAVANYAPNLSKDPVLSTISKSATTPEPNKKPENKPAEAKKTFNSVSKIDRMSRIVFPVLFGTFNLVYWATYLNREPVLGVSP

[6] = biological target: GABA-A receptor; alpha-3/beta-3/gamma-2 (Homo sapiens) (UniProt P18507+P28472+P34903); test: Percent change in electrophysiological response in Xenopus oocytes expressing Alpha3-beta3-gamma2 GABA-A receptor; format: functional, cell-based; details: Oocyte; procedure, shortened: as §1
[7] = biological target: GABA-A receptor; alpha-2/beta-3/gamma-2 (Homo sapiens) (UniProt P18507+P28472+P47869); test: Percent change in electrophysiological response in Xenopus oocytes expressing Alpha2-beta3-gamma2 GABA-A receptor; format: functional, cell-based; details: Oocyte; procedure, shortened: as §1
[8] = biological target: T4, GABA-A receptor; alpha-5/beta-3/gamma-2 (Homo sapiens, UniProt P18507+P28472+P31644); test: Binding affinity towards human alpha-5-beta-3-gamma-2 GABA-A receptor using [3H]Ro-151788 expressed in L(tk-) cells; format: cell-based
T4 sequence (P18507 whole entry): T1 sequence (P18507 whole entry)
T4 sequence (P28472 whole entry): T1 sequence (P28472 whole entry)
T4 sequence (P31644 whole entry): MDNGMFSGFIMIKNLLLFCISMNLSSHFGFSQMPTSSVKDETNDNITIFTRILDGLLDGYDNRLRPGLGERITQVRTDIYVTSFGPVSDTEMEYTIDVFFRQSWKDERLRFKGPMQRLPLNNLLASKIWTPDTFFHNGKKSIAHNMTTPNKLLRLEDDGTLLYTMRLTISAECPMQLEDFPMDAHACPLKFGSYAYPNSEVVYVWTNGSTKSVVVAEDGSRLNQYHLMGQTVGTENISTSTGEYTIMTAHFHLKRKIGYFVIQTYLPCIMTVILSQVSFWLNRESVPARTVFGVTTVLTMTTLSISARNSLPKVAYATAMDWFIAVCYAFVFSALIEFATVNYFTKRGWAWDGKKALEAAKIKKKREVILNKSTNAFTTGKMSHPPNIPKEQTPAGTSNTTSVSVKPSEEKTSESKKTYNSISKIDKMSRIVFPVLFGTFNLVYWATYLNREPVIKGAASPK

Row | SMILES | Efficacy [1] | pKi [2] | pKi [3] | Efficacy [4] | pKi [5] | Efficacy [6] | Efficacy [7] | pKi [8]
1 | Cc1cc(-c2nnc3c4c(c(OCc5ccccn5)nn23)CCCC4)no1 | 0.4% | 8.38 | 8.80 | -23% | 8.46 | -15% | -6% | –
2 | Cc1cccc(COc2nn3c(-c4nc(-c5ccccc5)no4)nnc3c3c2C2CCC3CC2)n1 | – | < 6.00 | 6.64 | – | 6.69 | – | – | 7.72
3 | CCc1noc(-c2nnc3c4c(c(OCc5cccc(C)n5)nn23)C2CCC4CC2)n1 | – | 6.77 | 7.68 | – | 7.47 | – | – | 8.46
4 | Cc1cccc(COc2nn3c(-c4ncnn4C)nnc3c3c2C2CCC3CC2)n1 | – | < 6.00 | < 6.00 | – | < 6.00 | – | – | 6.60
5 | Cc1noc(-c2nnc3c4c(c(OCc5ccccn5)nn23)C2CCC4CC2)n1 | – | 7.55 | 8.41 | -38% | 8.07 | – | – | 9.11
6 | Cc1nc(-c2nnc3c4c(c(OCc5cccc[n+]5[O-])nn23)C2CCC4CC2)[o+][n-]1 | – | 7.13 | 7.83 | – | 7.81 | – | – | 8.41
7 | Cc1cccc(COc2nn3c(-c4nc(-c5ccncc5)no4)nnc3c3c2C2CCC3CC2)n1 | – | < 6.00 | 7.58 | – | 6.68 | – | – | 8.68
8 | Cc1ccc(-c2nc3ccc(C)cn3c2CC(=O)N(C)C)cc1 [ZOLPIDEM] | 133% | – | 6.22 | – | 6.59 | 142% | 187% | < 5.00
9 | Cc1cccc(COc2nn3c(-c4ncn(C)n4)nnc3c3c2C2CCC3CC2)n1 | – | < 6.00 | < 6.00 | – | < 6.00 | – | – | 6.67
10 | Cc1cccc(COc2nn3c(-c4ccco4)nnc3c3c2C2CCC3CC2)n1 | – | 6.00 | 6.94 | – | 6.56 | – | – | 7.89
11 | Cc1cccc(COc2nn3c(-c4ccoc4)nnc3c3c2C2CCC3CC2)n1 | 27% | – | – | -24% | – | -4% | -5% | –
12 | Cc1noc(-c2nnc3c4c(c(OCc5ccccc5C#N)nn23)C2CCC4CC2)n1 | – | 7.76 | 8.77 | -45% | 8.54 | – | – | 9.36
13 | Cc1cccc(COc2nn3c(-c4csc(C)n4)nnc3c3c2C2CCC3CC2)n1 | – | < 6.00 | < 6.00 | – | < 6.00 | – | – | 7.24
14 | Cc1cccc(COc2nn3c(-c4nc(-c5cccnc5)no4)nnc3c3c2C2CCC3CC2)n1 | – | < 6.00 | 7.16 | – | 6.78 | – | – | 8.48
15 | Cc1cccc(COc2nn3c(-c4cc(C)on4)nnc3c3ccccc23)n1 | 15% | – | – | -15% | – | 3% | 12% | –
16 | Cc1cccc(COc2nn3c(-c4ccsc4)nnc3c3c2C2CCC3CC2)n1 | – | – | – | 7% | – | – | – | –
17 | Cc1cc(-c2nnc3c4c(c(OCc5ccccn5)nn23)C2CCC4C2)no1 (configuration not stated) | – | 7.24 | 7.75 | -13% | 7.71 | 0.6% | – | 8.26
18 | Cc1noc(-c2nnc3c4c(c(OCc5ccc(C)c(C)n5)nn23)C2CCC4CC2)n1 | 1% | 7.31 | 8.07 | -25% | 8.01 | -21% | – | 9.41
19 | Cc1noc(-c2nnc3c4c(c(OCc5cccnc5)nn23)C2CCC4CC2)n1 | – | 7.57 | 8.38 | – | 8.24 | – | – | 9.03
20 | Cc1noc(-c2nnc3c4c(c(OCc5ncc[nH]5)nn23)C2CCC4CC2)n1 | – | 6.80 | 7.71 | -26% | 7.44 | – | – | 8.42
21 | Cc1cccc(COc2nn3c(-c4coc(C)n4)nnc3c3c2C2CCC3CC2)n1 | – | 6.55 | 7.34 | – | 7.24 | – | – | 8.17
22 | Cc1cccc(COc2nn3c(-c4cccs4)nnc3c3c2C2CCC3CC2)n1 | – | 6.94 | 7.66 | – | 7.18 | – | – | 8.40
23 | Cc1cccc(COc2nn3c(-c4nc(C(C)C)no4)nnc3c3c2C2CCC3CC2)n1 | – | < 6.00 | 7.08 | – | 7.16 | – | – | 8.19
24 | Cc1cccc(COc2nn3c(-c4cc(C)on4)nnc3c3c2C2CCC3C2)n1 (configuration not stated) | – | 6.83 | 7.47 | -24% | 7.42 | 11% | – | 8.05
25 | Cc1cccc(COc2nn3c(-c4ccccn4)nnc3c3c2C2CCC3CC2)n1 | – | 6.29 | 6.98 | – | 6.64 | – | – | 7.82
